The values below come from paper PMC2865030 (Biochemical Journal, 2008).

Ends that are not written are not given here.

A word on the Kd: it is the concentration at which binding is half-saturated.

Series [1] concerns the target T1, Tah1 (Saccharomyces cerevisiae, UniProt P25638).
T1 sequence (P25638 1-111): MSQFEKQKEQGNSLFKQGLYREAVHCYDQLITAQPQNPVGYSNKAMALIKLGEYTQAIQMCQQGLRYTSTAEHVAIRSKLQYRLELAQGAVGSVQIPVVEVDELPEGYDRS
Briefly: ITC of peptides injected into Tah1. It is filed as binding, S. cerevisiae.

Another series has as its target yeast Hsp90 M705V. Description: ITC of TPR-domain proteins with yeast Hsp90 M705V. The conditions noted are these: 300 μM Tah1 injected into 30 μM yeast Hsp90 M705V, 4 °C, pH 8.0. It is filed as binding. The gist of the method: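 ITC: mouse CHIP or yeast Tah1 (His tags cleaved) at 300 µM was titrated as 9–11 injections of 27 µl into 30 µM yeast Hsp90 M705V. Runs were at 30 °C for CHIP and 4 °C for Tah1, in 20 mM Tris/HCl pH 8.0, 1 mM EDTA, 5 mM NaCl. Data were corrected for separately measured heat of dilution and fitted by nonlinear least squares for stoichiometry, binding constant and enthalpy.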

Series [2] concerns the target T1, Tah1. Description: Sedimentation equilibrium analytical ultracentrifugation of Tah1. It is filed as physicochemical, S. cerevisiae. The conditions noted are these: for Kd: 20 °C, pH 7.5. A digest of the protocol:
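Tag-cleaved Tah1 was dialysed into 20 mM Tris/HCl pH 7.5, 1 mM EDTA, 5 mM NaCl. Sedimentation equilibrium was run at 20 °C, loading 7.0 and 0.5 mg·ml−1 (547 and 39 µM), with a 12 mm path. Initial scans at 726 g checked for aggregates, followed by 39030 g, scanning hourly until unchanged (24 h). Data were fitted by INVEQ, Mfit and NONLIN, and Ka was reciprocated to Kd. Reversible versus irreversible dimer was judged by comparing the two loadings.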

On to PADTEVEEVD, for which, on Tah1 [1], the Kd was 9.8 ± 0.7 µM.

PADAAMEEVD came in with a Kd at Tah1 [1] of 0.75 ± 0.04 µM. In the case of “Tah1: TPR-containing protein associated with Hsp90, S. cerevisiae, 111 amino acid residues, Hsp90-interacting co-chaperone”, the equilibrium dissociation constant (Kd) at yeast Hsp90 M705V was found to be 13 ± 1.7 µM; with Tah1 [2] (read-out: Kd by INVEQ, Tah1 0.5 mg·ml−1 (39 μM), monomer-dimer), 510 µM; with Tah1 [2] (read-out: Kd′ by NONLIN′, Tah1 0.5 mg·ml−1 (39 μM)), 150 µM; with Tah1 [2] (read-out: Kd′ by NONLIN′, Tah1 7.0 mg·ml−1 (547 μM)), 1800 µM. Moreover, in the series with Tah1 [2] (estimated from INVEQ fit, sedimentation equilibrium), the dimeric species present entry is recorded as “approx. 19%”. As for PADTEAEEVD, on Tah1 [1], binding was characterised by a dissociation constant (Kd) of 3.3 ± 0.2 µM. Same read-out and setting: the figure for AEGPTMEEVD is 4.2 ± 0.5 µM; for AEGPTAEEVD it is 14.8 ± 0.7 µM.
